Results on 16 compounds are retold here after ChEMBL document CHEMBL4052705, “Synthesis and biological evaluation of 2-methyl-1H-benzimidazole-5-carbohydrazides derivatives as modifiers of redox homeostasis of Trypanosoma cruzi” (Bioorg Med Chem Lett, 2017).

One may read the CC50 as the concentration at which the toxic effect on the cells reaches its halfway point. High values mean better tolerance by the cells, low ones harm at low concentration. A word on the IC50: it is the point on the concentration scale where inhibition reaches its midpoint.

Molecules are shown by their SMILES. Calls of active or inactive are those of the source. The rule behind the calls is not given here.

Series [1] can be described thus: Cytotoxicity against mouse J774 cells incubated for 24 hrs by resazurin dye based fluorescence assay. Type of series: cell-based. An outline of the steps: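 J774 mouse macrophage cell line was exposed to the compounds, and cytotoxicity was read as resazurin reduction using a previously described method with modifications. The read-out gave CC50.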
Background: The colour change of resazurin is a common sign of viable cells or microbes.

Series [2] in a line: Selectivity index, ratio of CC50 for cytotoxicity against mouse J774 cells to IC50 for antitrypanosomal activity against Trypanosoma cruzi Queretaro epimastigotes. Type of series: toxicity, cell-based. To be noted: read-out: Ratio CC50/IC50. An outline of the steps:
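Selectivity index was calculated as CC50 in J774 mouse macrophages (resazurin reduction) divided by IC50 for growth inhibition of Queretaro-strain epimastigotes.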

In series [3] the test system is Trypanosoma cruzi. In words: Antitrypanosomal activity against Trypanosoma cruzi Queretaro epimastigotes assessed as reduction in parasite viability incubated for 24 hrs by Neubauer hematocytometery. Type of series: functional. An outline of the steps: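 T. cruzi Queretaro-strain epimastigotes were exposed to the compounds and parasite growth was measured. IC50 was taken as the concentration that inhibits parasite growth by 50%.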

For series [4], the system named is Trypanosoma cruzi. In words: Induction of changes in cellular redox balance in Trypanosoma cruzi Queretaro epimastigotes assessed as increase in T(SH)2 level at 5 to 20 uM incubated for 24 hrs by HPLC and UV-Vis spectrophotometry. Type of series: functional.
Series [5] relates to Trypanosoma cruzi. In words: Induction of changes in cellular redox balance in Trypanosoma cruzi Queretaro epimastigotes assessed as increase in GSH level incubated for 24 hrs by HPLC and UV-Vis spectrophotometry. Type of series: functional.
Series [6] concerns Trypanosoma cruzi. In words: Induction of changes in cellular redox balance in Trypanosoma cruzi Queretaro epimastigotes assessed as increase in cysteine level incubated for 24 hrs by HPLC and UV-Vis spectrophotometry. Type of series: functional.

In turn, `Cc1nc2cc(C(=O)O)ccc2[nH]1` had a half-maximal cytotoxic concentration (CC50) at 24 h in series [1] of 264 µM. Moreover, the selectivity ratio in series [2] is 1.2. In the series on Trypanosoma cruzi [3], the IC50 was determined as 226 µM.

Consider `COc1ccc(/C=N/NC(=O)c2ccc3[nH]c(C)nc3c2)c(OC)c1OC`, for which, in the series with Trypanosoma cruzi [3], the half-maximal inhibitory concentration (IC50) is > 500 µM.

Consider `COc1cc(/C=N/NC(=O)c2ccc3[nH]c(C)nc3c2)cc(OC)c1OC`, for which, in the series on Trypanosoma cruzi [3], the IC50 was > 500 µM.

Take `Cc1nc2cc(C(=O)N/N=C/c3cc(O)ccc3O)ccc2[nH]1`: in the series with Trypanosoma cruzi [3], the IC50 was > 500 µM.

`Cc1nc2cc(C(=O)N/N=C/c3ccc(O)c(O)c3)ccc2[nH]1`: the IC50 with Trypanosoma cruzi [3] turned out to be 380 µM.

With `Cc1nc2cc(C(=O)N/N=C/c3ccc(O)cc3)ccc2[nH]1`, the IC50 in the series on Trypanosoma cruzi [3] was > 500 µM.

`Cc1nc2cc(C(=O)N/N=C/c3ccc4c(c3)OCCO4)ccc2[nH]1`: the IC50 in the series with Trypanosoma cruzi [3] was > 500 µM.

For `CC1CS(=O)(=O)CCN1/N=C/c1ccc([N+](=O)[O-])o1` (stereo not given) [NIFURTIMOX], in series [2], the selectivity ratio is 36.5.

Consider `COc1ccc(/C=N/NC(=O)c2ccc3[nH]c(C)nc3c2)cc1`, for which the half-inhibitory concentration (IC50) in the series with Trypanosoma cruzi [3] worked out at 320 µM.

In series [1], `COc1cc(/C=C/C=N/NC(=O)c2ccc3[nH]c(C)nc3c2)ccc1O` came in with a CC50 at 24 h of 161 µM. Further, in the series on Trypanosoma cruzi [4], the outcome was Active. For the same compound, the Activity entry with Trypanosoma cruzi [5] and in the series with Trypanosoma cruzi [6] was “Dose-dependent effect” throughout. Further, in series [2], the selectivity ratio came to 20.1. In addition, the IC50 with Trypanosoma cruzi [3] is 8 µM.

For `COc1ccc(/C=N/NC(=O)c2ccc3[nH]c(C)nc3c2)cc1OC`, the IC50 in the series on Trypanosoma cruzi [3] was > 500 µM.

As for `Cc1nc2cc(C(=O)N/N=C/c3ccc([N+](=O)[O-])o3)ccc2[nH]1`, the IC50 in the series on Trypanosoma cruzi [3] came out at 434 µM.

For the compound `COc1cc(/C=N/NC(=O)c2ccc3[nH]c(C)nc3c2)ccc1O`, in series [1], the midpoint of cytotoxicity, the CC50 at 24 h, lay at 161 µM. Moreover, in the series on Trypanosoma cruzi [4], the outcome was inactive. Also, the Activity result in the series on Trypanosoma cruzi [5] and in the series with Trypanosoma cruzi [6] was “Dose-dependent effect” in each case. Further, in series [2], the selectivity ratio was 53.5. Besides, in the series on Trypanosoma cruzi [3], the 50% inhibitory concentration (IC50) is 3 µM.

`Cc1nc2cc(C(=O)N/N=C/c3ccccc3)ccc2[nH]1`: the IC50 with Trypanosoma cruzi [3] was found to be 280 µM.

Consider `O=C(Cn1ccnc1[N+](=O)[O-])NCc1ccccc1` [BENZNIDAZOLE], for which the half-inhibitory concentration (IC50) with Trypanosoma cruzi [3] was 7.5 µM.

For the compound `Cc1nc2cc(C(=O)NN)ccc2[nH]1`, in series [1], the cytotoxic concentration (CC50) at 24 h was 233 µM. Moreover, in series [2], the selectivity ratio was 0.6. In addition, the concentration for half-maximal inhibition (IC50) in the series with Trypanosoma cruzi [3] worked out at 393 µM.
